The full list was thinned out, with hits kept by preference.
HCT116 PTEN-null – PTEN-deleted cell growth suppression; HCT116 PTEN-null viability, CellTiter-Glo, 60 h; stronger effect = lower value; viability, % at 10 µM; 140,000 tested, 1.2% active; AID 827;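 active = viability at or below a set limit, 4 SD under the median of all tested compounds, cut at about 3.7% in these data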;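 also: PTEN knockout HCT116 line with beta catenin targeted HCT116 as companion control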
H69AR inhibit – growth inhibitors of human H69AR lung tumor cells. H69AR lung tumor viability, ATP luminescence, 72 h; stronger effect = lower value. viability, % at 10 µM. 85,000 tested, 6% active;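 active = viability at or below 40%; inactive = viability above 40%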;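 also: multidrug resistant small cell line overexpressing MRP-1 efflux transporter; 100% = mean luminescence of untreated control wells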
HUVEC inhibit – inhibitors of human endothelial cell proliferation | HUVEC proliferation, CellTiter-Glo luminescence, 72 h; stronger effect = lower value | viability, % at 10 µM (by protocol) | 86,000 tested, 1.1% active;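 active = viability at or below 30%; inactive = viability above 30%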;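 also: 100% = median luminescence of DMSO-only cell control wells on each plate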
Fibroblast inh – blocks proliferation of human lung fibroblasts; 85,000 tested, 1.1% active; viability, % at 10 µM; LL 47 human lung fibroblast viability, ATP luminescence; stronger effect = lower value;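 active = viability at or below 50% in the single dose screen; inactive = viability above 50%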;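 also: compound exposure lasted 72 h before the ATP readout; 100% = median luminescence of untreated cell-only wells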
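Assay system: human lung fibroblast line LL 47, low passage. Input: 1,150 fibroblasts seeded per well. Times: overnight cell rest, 72 h compound treatment at 37 °C. Evaluation: % viability of median cell-only signal. Technique: luminescent ATP detection, CellTiter-Glo. Control set: cell-only wells, no compound.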
bCat KO growth – beta-catenin-lacking colon tumor cell growth suppression; 140,000 tested, 1.5% active; viability, % at 10 µM; HCT116 beta-catenin knockout viability, CellTiter-Glo, 60 h; stronger effect = lower value;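 active = viability at or under a set limit, the compound median less 4 SD, cut at about 6% in these data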;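 also: 0% = Hyamine 1622 control at 20 µM and 100% = untreated cell control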
* hit, by the source's call.

`O=[N+]([O-])c1ccc(/C=N/Nc2nc(-c3ccccc3)c3cc(Br)ccc3n2)o1` gave HCT116 PTEN-null 1.4* and bCat KO growth 1.7*.
For COCCOC(=O)c1c(C)nc(SCC(=O)Nc2cccc3ccccc23)c(C#N)c1-c1ccco1 the results were HCT116 PTEN-null 68, H69AR inhibit 11*, HUVEC inhibit 56, Fibroblast inh 92 and bCat KO growth 61.
Screening O=C(c1ccc2c(=O)n(CC3CCCO3)c(=S)[nH]c2c1)N1CCN(c2ccccc2)CC1 (stereo unspecified) returned HCT116 PTEN-null 1.5*, H69AR inhibit 70, HUVEC inhibit 108, Fibroblast inh 97 and bCat KO growth 1.1*.
For COC(=O)C1=C(C)NC=C([N+](=O)[O-])C1c1ccc(OC)cc1 (stereo unspecified) the results were HCT116 PTEN-null 100 and bCat KO growth 90.
For CCOC(=O)N1C=CC(C)=C[C@@H]2[C@@H](N3C(=O)c4ccccc4C3=O)C(=O)N21 the results were HCT116 PTEN-null 99 and bCat KO growth 100.
`O=C(CCS(=O)(=O)c1ccccc1)Nc1nc2c(s1)COc1ccccc1-2` gave HCT116 PTEN-null 1.8*, H69AR inhibit 2.0*, HUVEC inhibit 58, Fibroblast inh 50* and bCat KO growth 3.1*.
`CCC(Sc1nc2cc3c(cc2c(=O)n1Cc1ccco1)OCO3)C(=O)Nc1ccccc1OC` (stereo unspecified) gave HCT116 PTEN-null 20, H69AR inhibit 7.6*, HUVEC inhibit 25*, Fibroblast inh 55 and bCat KO growth 6.
For C=C(C)COc1ccc(-c2nc(N)nc(C)c2Oc2ccccc2OC)c(O)c1 the results were HCT116 PTEN-null 87, H69AR inhibit 77, HUVEC inhibit 94, Fibroblast inh 89 and bCat KO growth 86.
O=C(CSc1nnc(-c2ccccc2)c(-c2ccccc2)n1)NCc1ccco1 was read as HCT116 PTEN-null 53, H69AR inhibit 20*, HUVEC inhibit 66, Fibroblast inh 89 and bCat KO growth 45.
Brc1ccc2ncnc(NCc3ccco3)c2c1 was read as HCT116 PTEN-null 58, H69AR inhibit 55, HUVEC inhibit 70, Fibroblast inh 95 and bCat KO growth 59.
For FC(F)(F)c1nnc(-c2ccccc2)nc1Sc1ccc(Cl)cc1 the results were HCT116 PTEN-null 84 and bCat KO growth 87.
`COc1cccc(/C=N/Nc2ncnc(Cl)c2N)c1O` gave HCT116 PTEN-null 3.1* and bCat KO growth 6.
For CCCCOc1ccc(-c2nc(=S)[nH][nH]2)cc1 the results were HCT116 PTEN-null 104, H69AR inhibit 19*, HUVEC inhibit 80, Fibroblast inh 106 and bCat KO growth 101.
Screening O=C(Nc1ncnc2sc3c(c12)CCC3)c1ccco1 returned HCT116 PTEN-null 97, H69AR inhibit 89, HUVEC inhibit 92, Fibroblast inh 88 and bCat KO growth 100.
`Cc1ccc(C(=O)CSc2nc(-c3ccccc3)ccc2C#N)cc1` gave HCT116 PTEN-null 76 and bCat KO growth 80.
For CC1(C)CC2CC(C)(CN2C(=O)c2cc(-c3ccccc3O)on2)C1 (stereo unspecified) the results were HCT116 PTEN-null 47, H69AR inhibit 16*, HUVEC inhibit 91, Fibroblast inh 85 and bCat KO growth 58.
CC(=O)CCS(=O)(=O)c1ccc(NC(C)=O)cc1 was read as HCT116 PTEN-null 107, H69AR inhibit 0.2*, HUVEC inhibit 97, Fibroblast inh 93 and bCat KO growth 102.
Screening O=C(COC(=O)Cc1ccc2c(c1)OCCO2)Nc1ccc(S(=O)(=O)N2CCCC2)cc1 returned HCT116 PTEN-null 107 and bCat KO growth 98.
`CCN1c2ccccc2NC2N=C(OC)C(c3ccccc3)C21` (stereo unspecified) gave HCT116 PTEN-null 1.7*, H69AR inhibit 1.4*, HUVEC inhibit 2.1*, Fibroblast inh 7.0* and bCat KO growth 1.9*.
`COc1ccc(OC)c(N=c2ssnc2Cl)c1` gave HCT116 PTEN-null 94 and bCat KO growth 97.
For Cc1cccnc1Nc1nc(-c2ccccn2)cs1 the results were HCT116 PTEN-null 0.8*, H69AR inhibit 0.4*, HUVEC inhibit 16*, Fibroblast inh 3.2* and bCat KO growth 0.7*.
`O=c1c2ccccc2nc(-c2cccc(Cl)c2)n1O` gave HCT116 PTEN-null 73, H69AR inhibit 23*, HUVEC inhibit 100, Fibroblast inh 101 and bCat KO growth 64.
Screening CCOC(=O)CSc1nc2sc3c(c2c(=O)[nH]1)CC(C)(CC)OC3 (stereo unspecified) returned HCT116 PTEN-null 116, H69AR inhibit 95, HUVEC inhibit 86, Fibroblast inh 106 and bCat KO growth 101.

High-throughput results deposited in PubChem by SRMLSC.
